Results from ChEMBL document CHEMBL1145517, “Kinetic characterization of squalene synthase from Trypanosoma cruzi: selective inhibition by quinuclidine derivatives” (Antimicrob Agents Chemother, 2007).

T1: Squalene synthase (Homo sapiens, UniProt P37268)
T1 sequence (P37268 whole entry): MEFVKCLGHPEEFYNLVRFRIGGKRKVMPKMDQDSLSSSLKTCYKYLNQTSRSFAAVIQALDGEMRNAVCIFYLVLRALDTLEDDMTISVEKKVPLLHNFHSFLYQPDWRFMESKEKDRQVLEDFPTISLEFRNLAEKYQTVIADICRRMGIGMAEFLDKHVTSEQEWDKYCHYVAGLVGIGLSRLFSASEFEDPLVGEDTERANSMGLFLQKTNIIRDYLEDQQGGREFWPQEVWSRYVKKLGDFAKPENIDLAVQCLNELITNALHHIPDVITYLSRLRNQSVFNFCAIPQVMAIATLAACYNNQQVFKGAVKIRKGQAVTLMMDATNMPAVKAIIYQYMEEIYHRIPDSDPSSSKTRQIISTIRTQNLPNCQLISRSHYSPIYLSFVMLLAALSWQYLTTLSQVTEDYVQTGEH

B1: Squalene synthase (Homo sapiens), P37268 (protein)
chain: T1 sequence (P37268 whole entry)

How the values were obtained:
Trypanosoma cruzi [1] = experiment: Antitrypanosomal activity against intracellular Trypanosoma cruzi amastigotes in rat L6 cells; assay type: functional, organism-based
Method in brief: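 L6 rat myoblasts were seeded at 2,000 cells/well in RPMI 1640 with 10% FBS and 2 mM L-glutamine. After 24 h, 5,000 Tulahuen C2C4 trypomastigotes expressing lacZ were added with twofold serial drug dilutions. Plates were incubated 4 days at 37°C in 5% CO2. CPRG/Nonidet was then added, and colour was read at 540 nm after 2–4 h. IC50 came from the sigmoidal inhibition curve.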

[2] = Selectivity index, ratio of IC50 for human recombinant squalene synthase over IC50 for Trypanosoma cruzi squalene synthase
Method in brief: (§1)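 T. cruzi enzyme was purified TcSQS24/36; human SQS was E. coli extract expressing pHSS16. Stopped with NaOH, squalene carrier added, TLC in toluene-ethyl acetate 9:1, squalene zone counted by scintillation. Index = human IC50 / T. cruzi IC50.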

[3] = Inhibition of Trypanosoma cruzi recombinant squalene synthase
Method in brief: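 The enzyme was purified His-tagged T. cruzi SQS expressed in E. coli, truncated by 24 N-terminal and 36 C-terminal residues. Activity was measured as [3H]FPP-to-[3H]squalene conversion in pH 7.4 MOPS-NaOH with 20 mM MgCl2, 5 mM CHAPS, 1% Tween 80, 10 mM DTT, 0.25 mM NADPH and 0.5 μM FPP, 5 min at 37°C. Reactions were stopped with NaOH, squalene was separated by silica TLC and counted by scintillation, and IC50 was curve-fitted.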

Squalene synthase = target: T1, Squalene synthase; experiment: Inhibition of human recombinant squalene synthase
Method in brief: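 The enzyme source was extracts of E. coli expressing truncated human SQS. Activity was measured as [3H]FPP-to-squalene conversion at 0.5 μM FPP and 0.25 mM NADPH in pH 7.4 MOPS-NaOH with MgCl2, CHAPS, Tween 80 and DTT, for 5 min at 37°C. Reactions were stopped with NaOH, squalene was separated by silica TLC (toluene-ethyl acetate 9:1) and counted by scintillation, and IC50 was curve-fitted.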

[4] = Selectivity index, ratio of IC50 for rat L6 cells over IC50 for intracellular Trypanosoma cruzi amastigotes; assay type: functional
Saccharomyces cerevisiae = experiment: Activity of Saccharomyces cerevisiae C-terminal truncated squalene synthase
Leishmania mexicana [5] = experiment: Activity of Leishmania mexicana glycosomal squalene synthase
Trypanosoma cruzi [6] = experiment: Activity of Trypanosoma cruzi glycosomal squalene synthase
Trypanosoma cruzi [7] = experiment: Activity of Trypanosoma cruzi microsomal or mitochondrial squalene synthase
Trypanosoma cruzi [8] = experiment: Activity of Trypanosoma cruzi truncated squalene synthase 24/36
Method in brief: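 Purified N-His-tagged TcSQS24/36 (E. coli, IMAC then MonoQ) in 50 mM MOPS-NaOH pH 7.4, 20 mM MgCl2, 5 mM CHAPS, 1% Tween 80, 10 mM DTT, 0.025 mg/ml BSA. [3H]FPP to [3H]squalene, 5 min at 37°C. FPP Km: 1–20 μM FPP with 2 mM NADPH. NADPH Km: 5–400 μM NADPH with 20 μM FPP. Nonlinear hyperbolic fits.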

Leishmania mexicana [9] = experiment: Activity of Leishmania mexicana microsomal or mitochondrial squalene synthase
L6 = experiment: Growth inhibition of rat L6 cells; assay type: cell-based
Homo sapiens = species: Homo sapiens; experiment: Activity of human double-truncated squalene synthase; method in brief: as §1
[10] = substrate: NC(=O)c1ccc[n+]([C@@H]2O[C@H](COP(=O)([O-])OP(=O)(O)OC[C@H]3O[C@@H](n4cnc5c(N)ncnc54)[C@H](OP(=O)(O)O)[C@@H]3O)[C@@H](O)[C@H]2O)c1; experiment: (§2) Activity of human full length squalene synthase expressed in baculovirus
[11] = substrate: CC(C)=CCC/C(C)=C/CC/C(C)=C/COP(=O)(O)OP(=O)(O)O; experiment: as §2

| Molecule | IC50 (Trypanosoma cruzi [1]) | Ratio IC50 [2] | IC50 [3] | IC50 (Squalene synthase) | Ratio IC50 [4] | IC50 (L6) | also measured |
| --- | --- | --- | --- | --- | --- | --- | --- |
| CO[C@H]1CN(c2ccc(C#C[C@@]3(O)CN4CCC3CC4)c(Cc3ccccc3)n2)C[C@H]1O | 8 nM | 1.8 | 0.84 nM | 1.5 nM |  |  |  |
| CCOC(=O)c1ccc(C2=CN3CCC2CC3)cc1 |  | 140 | 50 nM | 7000 nM | 17 |  |  |
| NC(=O)c1ccc[n+]([C@@H]2O[C@H](COP(=O)([O-])OP(=O)(O)OC[C@H]3O[C@@H](n4cnc5c(N)ncnc54)[C@H](OP(=O)(O)O)[C@@H]3O)[C@@H](O)[C@H]2O)c1 |  |  |  |  |  |  | Km (Saccharomyces cerevisiae): 530 µM; Km (Leishmania mexicana [5]): 62 µM; Vmax (Leishmania mexicana [5]): 0.58 nmol/min/mg; Km (Trypanosoma cruzi [6]): 40 µM; Vmax (Trypanosoma cruzi [6]): 0.43 nmol/min/mg; Km (Trypanosoma cruzi [7]): 33 µM; Vmax (Trypanosoma cruzi [7]): 0.76 nmol/min/mg; Km (Trypanosoma cruzi [8]): 23.3 µM; Vmax (Trypanosoma cruzi [8]): 1850 nmol/min/mg; Km (Leishmania mexicana [9]): 57 µM; Vmax (Leishmania mexicana [9]): 0.84 nmol/min/mg |
| C(#Cc1ccc(OCc2ccccc2)cc1)C1=CN2CCC1CC2 | 3100 nM | 0.3 | 830 nM | 250 nM | 15 | 47200 nM |  |
| O[C@]1(C#Cc2cccc(OCc3ccccc3)c2)CN2CCC1CC2 | 9600 nM | > 13 | 1500 nM | > 20000 nM | 4.7 | 45000 nM |  |
| C1=C(Cc2ccc(-c3ccccc3)cc2)C2CCN1CC2 | 4700 nM | > 27 | 730 nM | > 20000 nM | 4.4 | 20500 nM |  |
| CC(C)=CCC/C(C)=C/CC/C(C)=C/COP(=O)(O)OP(=O)(O)O |  |  |  |  |  |  | Km (Saccharomyces cerevisiae): 2.5 µM; Km (Leishmania mexicana [5]): 3.2 µM; Vmax (Leishmania mexicana [5]): 0.75 nmol/min/mg; Km (Trypanosoma cruzi [6]): 2.8 µM; Vmax (Trypanosoma cruzi [6]): 0.97 nmol/min/mg; Km (Homo sapiens): 2.8 µM; Km (Trypanosoma cruzi [7]): 2.3 µM; Vmax (Trypanosoma cruzi [7]): 1.18 nmol/min/mg; Km (Trypanosoma cruzi [8]): 5.25 µM; Vmax (Trypanosoma cruzi [8]): 1430 nmol/min/mg; Km (Leishmania mexicana [9]): 2.8 µM; Vmax (Leishmania mexicana [9]): 0.98 nmol/min/mg |
| COCCCOc1ccc(C#C[C@@]2(O)CN3CCC2CC3)c(Cc2ccccc2)n1 | 11 nM | 1.7 | 3.52 nM | 6 nM |  |  |  |
| B1 |  |  |  |  |  |  | Km [10]: 430 µM; Vmax [10]: 3800 nmol/min/mg; Km [11]: 2.3 µM; Vmax [11]: 4800 nmol/min/mg |
